# CaV13 ICDI inh – Primary screen for inhibitors of IQ motif and Ca2+-dependent inactivation inhibitor domain binding in CACNA1D, Förster resonance energy transfer in living cells, …; HEK cells, CFP/YFP FRET ICDI-IQ, plate reader, 10 min; percent FRET-ratio fall versus neutral wells; inhibition, % at 12.3 µM; actives 0.098% (n = 340,000); AID 743397;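 active means mean replicate inhibition of at least 30% and at least 1% of replicates passing that level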;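 further: 0% = median of the neutral control wells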
# ADAM17 inh – inhibitors of human ADAM17 | recombinant ADAM17, EDANS/DABCYL FRET peptide cleavage | inhibition, % at 6.95 µM | AID 720648 | actives 0.83% (n = 370,000) | P78536;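 active means inhibition above the mean of compounds lying between control limits plus 3 SD, set per campaign, cut at about 8.5% in these data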;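 further: 0% = DMSO-only wells as the low control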
# FAS TE block – inhibitors of human fatty acid synthase thioesterase domain; P49327; recombinant FAS-TE, OMFH fluorogenic substrate, fluorescence endpoint; inhibition, % at 15 µM; actives 0.67% (n = 360,000); AID 602261;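 active means compounds whose normalised, plate-corrected inhibition of enzyme fluorescence in the single-dose primary screen is 50% or more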;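 further: 0% = DMSO with enzyme and 100% = substrate without enzyme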
# ADAM10 inh – inhibits human ADAM10. O14672. recombinant ADAM10, EDANS/DABCYL FRET peptide cleavage, 3 h. inhibition, % at 7 µM. actives 0.62% (n = 370,000). AID 720582;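 active means inhibition above a per-campaign cutoff equal to the mean of compounds falling between control-based bounds plus 3 SD, cut at about 20% in these data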;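 further: 0% = DMSO wells while the 100% control is not disclosed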
# CendR NRP1 mod – alters CendR peptide binding to human NRP-1; actives 0.85% (n = 360,000); inhibition, % at 25 µM; FAM-RPARPAR peptide binding to NRP-1, fluorescence polarization; AID 602438; O14786;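 active means inhibition or corrected inhibition above about 18%, plus a signal ratio from 0.5 to 1.5, limit read from the data, passing the limit was not always enough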
# Target sequence (O14786 whole entry, looked up): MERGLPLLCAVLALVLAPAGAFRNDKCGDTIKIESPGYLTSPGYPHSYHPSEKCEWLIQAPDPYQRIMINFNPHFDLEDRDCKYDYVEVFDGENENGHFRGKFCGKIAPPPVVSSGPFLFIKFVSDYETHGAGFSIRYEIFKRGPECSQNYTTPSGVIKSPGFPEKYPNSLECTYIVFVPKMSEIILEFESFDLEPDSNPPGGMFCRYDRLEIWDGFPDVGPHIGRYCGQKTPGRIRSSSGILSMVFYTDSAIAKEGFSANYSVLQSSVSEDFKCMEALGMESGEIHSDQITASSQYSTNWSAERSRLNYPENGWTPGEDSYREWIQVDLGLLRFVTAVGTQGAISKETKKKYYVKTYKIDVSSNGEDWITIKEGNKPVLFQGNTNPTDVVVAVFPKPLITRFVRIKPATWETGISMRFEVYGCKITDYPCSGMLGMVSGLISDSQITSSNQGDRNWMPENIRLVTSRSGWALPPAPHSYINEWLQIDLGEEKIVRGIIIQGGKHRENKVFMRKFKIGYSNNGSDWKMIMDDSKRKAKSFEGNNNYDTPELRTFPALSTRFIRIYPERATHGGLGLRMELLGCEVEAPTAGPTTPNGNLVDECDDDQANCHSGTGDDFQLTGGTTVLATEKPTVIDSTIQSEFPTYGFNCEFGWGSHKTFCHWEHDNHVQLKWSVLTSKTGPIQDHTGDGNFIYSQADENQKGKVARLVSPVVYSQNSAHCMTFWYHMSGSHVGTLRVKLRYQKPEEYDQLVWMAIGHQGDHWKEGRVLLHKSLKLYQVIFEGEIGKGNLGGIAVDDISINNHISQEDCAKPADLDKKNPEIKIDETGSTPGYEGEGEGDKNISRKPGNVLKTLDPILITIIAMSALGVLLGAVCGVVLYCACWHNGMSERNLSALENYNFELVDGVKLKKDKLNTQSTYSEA
# Arr AP2 block – human beta-arrestin and AP2 interaction inhibition; FITC-arrestin peptide / GST-AP2 beads, flow cytometry; AP2 beta2 appendage carries R879A mutation; inhibition, % at 10 µM; actives 0.31% (n = 340,000); AID 504490;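 active means inhibition above a set limit, near 3 SD of compounds lacking own fluorescence, cut at about 54% in these data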;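 further: plate controls were DMSO wells for no effect and 5 µM unlabelled arrestin peptide for full effect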
#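 System: GST-AP2 R879A glutathione beads; medium: PBS, Tween 20 0.05%, BSA 0.1%; reagent: fluorescein-tagged arrestin peptide at 50 nM final; schedule: pre-incubation 12 min, peptide binding 1 h, room temperature; detection: flow cytometry, FL1 (488/535 nm); read-out: inhibition as reduced fluorescein signal on beads, percent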
# Active calls of the source: *; i = inactive; / = no result given; + = active, no number; ! = not confirmed by another sample. Rows were chosen to be rich in hits. Some 2.9% of all compounds tested hit in one or more screens of this group.
SMILES,CaV13 ICDI inh,ADAM17 inh,FAS TE block,ADAM10 inh,CendR NRP1 mod,Arr AP2 block
S=c1[nH]nc(CNc2ccc(Cl)cc2)n1Cc1ccccc1,0.2,6.5,-2.1,9.6,19.0,4.1
CCN(CC)C(=O)CN1C(=O)/C(=C/c2ccccc2)SC1=S,-3.9,-1.6,-2.2,8.1,19.7*,3.4
Cn1c(SCC(=O)c2ccc(F)cc2)ncc(C(=O)Nc2ccccc2)c1=O,/,0.0,-0.2,-1.9,27.2*,3.5
Cc1ccc(-n2c(SCC(=O)Nc3cccc4ccccc34)nnc2-c2cccs2)cc1,/,2.5,/,6.1,/,/
Cc1ccc(S(=O)(=O)NC(=S)c2ccccc2)cc1,-4.5,-1.5,-9.1,1.2,-6.1,4.5
Cc1cccc(S(=O)(=O)NC(=O)C2(C)CCN2C(=O)CCc2ccccc2)c1 (stereo not given),-4.5,0.7,-11.6,-0.3,27.1*,/
COc1ccc(/C=N/NC(=O)c2ccccc2Cl)cc1CSc1nc2ccccc2s1,-4.8,6.2,13.3,3.5,31.3*,-3.5
Oc1ccc(N=Nc2c(O)ccc3ccccc23)cc1,-9.4,5.9,31.2,14.8,-19.1,8.5
CCN(CC)C(=O)C1=C(C)N(Cc2ccccc2)C(=O)C(CC(=O)NCCN2CCOCC2)C1 (stereo not given),-6.6,-6.2,-10.4,-11.0,3.8,/
COC(=O)c1cc2c(n1S(=O)(=O)c1ccc(C)cc1)C(=O)C(=O)c1[nH]cc(C(=O)OCc3ccccc3)c1-2,/,/,28.7,/,27.0*,-3.8
Cc1ccc(C(=O)NCC(=O)OCC(=O)c2cc(C)n(Cc3ccco3)c2C)cc1,-3.2,1.0,9.3,0.6,33.2*,26.9
COC(=O)[C@]12C[C@H](CC(=O)N3CCN(C(=O)C4CC4)CC3)C(=O)N(Cc3ccco3)C1=C[C@H](COCc1ccccc1)O[C@@H]2C,/,-3.7,/,-4.8,/,/
CC(=O)c1cc(-c2ccccc2-c2ccccc2)c(=O)n2c1CCC2,/,-7.6,/,-7.5,/,/
COc1ccc(S(=O)(=O)N2CCCC(C(=O)N3CCOCC3)C2)cc1C (stereo not given),-0.4,1.0,0.0,-4.8,33.7*,-3.9
CCC(C)[C@H](NC(=O)Nc1ccccc1F)C(=O)OC (stereo not given in full),-2.7,0.0,-5.3,-1.6,21.8*,10.9
CCCC(=O)Nn1cnc2c(c1=O)C1(CCCC1)Cc1ccccc1-2,/,-2.4,5.8,9.1,25.3*,-4.1
O=C1CCCc2c1cc(C(=O)NC1CCSC1=O)c(=O)n2-c1ccccc1 (stereo not given),-5.1,-20.7,-4.9,-43.9,29.9*,0.5
CCc1ccc(/C=C2\SC(=S)N(CCCC(=O)N(CCO)c3ccccc3)C2=O)cc1,-9.1,4.3,25.0,12.1,27.9*,/
COc1ccc(CCN(C)c2ccc(S(=O)(=O)N3CCCC3)cn2)cc1OC,-5.4,-4.4,2.7,-3.7,3.6,-18.9
CC(C)OC(=O)CSc1nnc(-c2ccccn2)n1-c1ccccc1,/,-9.4,-11.4,-13.6,21.3*,1.2
CC(Oc1ccccc1)c1ccnn1S(C)(=O)=O (stereo not given),3.8,4.7,-14.9,7.0,3.0,12.2
CC1Cc2nc(SCC(=O)c3ccccc3)n(Cc3ccccc3)c(=O)c2S1 (stereo not given),-3.7,3.4,25.2,20.5*,1.2,4.8
Cc1ccc(S(=O)(=O)N(C)c2ccc(C(=O)NCCc3ccccc3)cc2)cc1,-6.1,-0.7,16.6,-3.6,0.7,-13.9
O=C(NCC1CC1)c1cc2c(c(-c3cccc(-c4ccccc4F)c3)n1)[C@H](CCO)N(C(=O)CC1CC1)C2,-7.0,5.3,20.1,0.0,20.6,/
CC(C)(C)c1nnc2sc(SCC(=O)c3ccc(Cl)cc3)nn2c1=O,/,/,50.8*,/,-0.1,7.2
SMILES,CaV13 ICDI inh,ADAM17 inh,FAS TE block,ADAM10 inh,CendR NRP1 mod,Arr AP2 block
O=C(Nc1ccc(S(=O)(=O)N2CCCC2)cc1)c1ccccc1,-4.6,-5.3,-3.5,-7.4,-10.3,-1.0
O=C(O)c1cnn2c(-c3ccccc3)ccnc12,-0.8,-11.5,-2.7,-31.2,-11.1,-14.2
COc1cccc(-n2c(=O)n(Cc3ccccc3)c(=O)c3[nH]cnc32)c1,-12.9,-3.1,-7.7,-1.7,22.1*,-13.4
CCCCC1=CC2=CC(=O)C(C)(OC(=O)CC)C(=O)C2=CN1c1ccc(OC)cc1 (stereo not given),/,-8.2,0.9,-33.8,23.9*,-2.0
CCOC(=O)C1CSCCS(=O)(=O)N1Cc1ccc(C)cc1 (stereo not given),-5.3,0.8,/,0.6,/,/
Cc1cccc(C)c1NC(=O)C(c1ccccc1F)n1c(=O)c(-c2cc3ccccc3[nH]2)nc2ccccc21 (stereo not given),-22.2,-102.5,/,-315.2,12.3,/
C=CCc1cccc(/C=N/n2c(C)nnc2C)c1O,-5.2,-3.2,-7.3,-5.7,19.5*,0.0
N=C(N)c1ccc(N=Nc2c(O)ccc3c2[nH]c2ccccc23)cc1,-9.2,-2.3,-36.6,-10.8,72.5*,40.7
COc1ccc(CN2C(=O)c3ccccc3C2=O)cc1C(=O)Nc1ccccc1N1CCOCC1,-16.6,-3.0,38.5,-12.2,32.3*,15.5
CC(=O)Nc1ccc(NC(=O)C2CC(=O)N(c3ccc(Cl)cc3)C2)cc1 (stereo not given),-2.3,-1.9,-4.5,4.6,27.5*,-12.5
CCOc1ccc(CCNC(=O)C2(c3ccccc3)CC2)cc1OCC,/,-0.6,-5.5,6.8,19.5*,-8.5
Cc1ccccc1NC(=O)c1sc2nc(N3CCOCC3)c3c(c2c1N)CCCC3,-5.3,-102.1,20.3,-267.4,33.3*,26.6
O=C(NNc1c2ccccc2nc2ccccc12)c1ccc(O)cc1,43.7*,-212.9,1.8,i,-25.2,-3.6
CCOC(=O)[C@]12CCCC=C1N(Cc1ccc(Cl)cc1Cl)C(=O)[C@H](CC(=O)NCc1ccc(OC)c(OC)c1)C2,-1.8,4.1,7.2,9.2,10.9,/
Cc1ccsc1/C=c1\sc2ncnn2c1=O,-8.7,-5.2,-9.9,5.2,-8.8,11.6
COc1cccc(C=C(C(C)=O)C(=O)c2ccccc2)c1,-5.2,0.7,-0.2,-1.3,-2.2,/
Cc1ccc(/C=N/NC(=O)c2nnn(-c3nonc3N)c2C)o1,/,-0.6,-2.2,-7.1,20.2*,5.8
CC(=O)Nc1cccc(-c2ccnc3c2CC(C(=O)NCCc2ccccc2)O3)c1 (stereo not given),26.2,-4.8,-4.9,-9.9,-9.6,/
CN(C)S(=O)(=O)N1CCCC(C(=O)c2ccc(-c3ccccc3)c(F)c2)C1 (stereo not given),-4.4,4.7,24.8,15.6,20.0*,-0.3
CN(C)CC(=O)N[C@H]1C[C@@H]2O[C@H](CO)CC[C@@H]2O[C@@H]1CCc1ccc(-c2ccc(F)cc2)cc1,/,-4.3,/,-4.8,/,/
